TRPC4 potent = allosteric potentiators of mouse TRPC4 channel | HEK293 TRPC4beta/mu-opioid, DAMGO EC20, Fluo-4 Ca2+ flux; stronger effect = higher value | B-score at 10 µM | 0.42% of 310,000 active | AID 2227;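 active means B-score of calcium response area above 5 SD of library B-scores, with initial fluorescence ratio within 5 SD of library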;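 further: B-score of integrated fluorescence ratio over time as area under calcium response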
TRPC4 block = blocks the mouse TRPC4 cation channel; B-score at 10 µM; 0.39% of 300,000 active; HEK293 TRPC4beta/mu-opioid, DAMGO-evoked Fluo4 calcium flux; stronger effect = lower value; AID 2247; Q9QUQ5;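 active means B-score over 3 SD under the library average, no early fluorescence shift, positive overall ratio signal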
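test system = HEK293 cells with stable TRPC4beta plus mu-opioid receptor expression | detection = Fluo4 Ca2+ flux fluorescence | read-out = integrated fluorescence ratio relative to baseline, converted to per-well B score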
TRPC4 act = activators of mouse TRPC4 channel; Q9QUQ5; HEK293 TRPC4beta/mu-opioid, Fluo4 calcium fluorescence; stronger effect = higher value; B-score at 10 µM; 0.49% of 310,000 active;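 active means B-score above 5 SD of library B-scores, and initial fluorescence ratio not above library mean plus 5 SD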;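 further: positive B-score marks a calcium rise read as TRPC4 activation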
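Assay system: HEK293 stable line with TRPC4beta plus mu-opioid receptor. Times: dye 45 min RT, read 110 s. Measured by: kinetic Fluo4 calcium fluorescence. Measure: B score of integrated ratio. Controls: assay buffer as low control, maximal DAMGO as high control.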
TRPC6 activator = activates the mouse TRPC6 cation channel; 0.13% of 310,000 active; B-score at 10 µM; HEK293-TRPC6 membrane potential dye fluorescence; stronger effect = higher value;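 active means B-score of the integrated fluorescence ratio above library mean plus 3 SD, and starting fluorescence ratio within library mean plus 5 SD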;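 further: higher score means more depolarization so channel activation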
TRPC6 inh = inhibitors of mouse TRPC6 channel; Q61143; B-score at 10 µM; 1.1% of 310,000 active; HEK293-TRPC6, membrane potential dye, ACh-evoked depolarization; stronger effect = lower value;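 active means B-score under library mean minus 3 SD, initial fluorescence not abnormally high, positive integrated signal ratio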;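 further: B-score derived from integrated fluorescence ratio over the kinetic read; more negative B-score means stronger inhibition of depolarization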
Active calls of the source: *; i = inactive; ! = not active in a repeat. Rows were chosen to be rich in hits. Some 2.3% of all compounds tested hit in one or more screens of this group.

SMILES	TRPC4 potent	TRPC4 block	TRPC4 act	TRPC6 activator	TRPC6 inh
O=C(CSc1nnc(NC(=O)c2ccc3c(c2)OCO3)s1)NCc1ccco1	11*	i	i	i	i
COc1cc(COc2ccc3c(C)c(CC(=O)O)c(=O)oc3c2C)cc(OC)c1OC	i	i	i	i	i
O=C(Cn1[nH]c(=O)c2ccccc2c1=O)OCC(=O)N1CCCc2ccccc21	i	i	i	i	i
CC(=O)c1c(O)c(C)c(O)c2c1OC1=CC(=O)C(C(C)=O)C(=O)[C@@]12C (stereo partly drawn)	i	-6*	90*	i	i
O=[N+]([O-])c1ccc(/C=N/Nc2nc(N3CCCCC3)nc(N3CCCCC3)n2)o1	22*	i	i	i	i
COc1ccc(OCC(O)CNCc2ccco2)cc1 (stereo not drawn)	i	i	i	i	i
Cc1ccc(S(=O)(=O)/N=c2\ccc(Cl)cn2C(F)F)cc1	i	i	i	i	i
Cc1cc(C(C)(C)C)cc(S(=O)(=O)Nc2cccc(C(=O)O)c2)c1C	16*	i	i	i	i
COc1ccc(OC)c(C(=O)N2CCC(CCC(=O)NC3CC3)CC2)c1	i	i	i	i	i
CCc1ccccc1NC(=S)N(CCCN(C)C)Cc1cc2cc3c(cc2[nH]c1=O)OCO3	i	-8*	i	i	i
COc1ccc(C(CNC(=O)c2cccc(S(=O)(=O)Nc3ccc(C)cc3)c2)N2CCCCC2)cc1 (stereo not drawn)	i	i	i	i	i
Nc1nnc(-c2ccc(Cl)c([N+](=O)[O-])c2)s1	i	i	i	i	i
CCNS(=O)(=O)c1ccc(NC(=O)Nc2ccc3c(c2)OCO3)cc1	i	i	61*	i	i
CN(C)CCNc1c2c(nc3nnnn13)CCCC2	i	i	44*	i	i
COC(=O)c1[nH]c2cc(OC)c(OC)cc2c1/C=N/Nc1ccccc1	i	i	i	i	i
Cc1c(Cc2ccccc2)c(NCCCO)n2c(nc3ccccc32)c1C#N	i	i	i	i	i
COC(=O)CSc1nnc2n(-c3ccc(OC)cc3)c(=O)c3c4c(sc3n12)CCCCC4	i	-7*	i	i	i
C=CCc1ccccc1OCC(O)CN1CCN(Cc2ccc3c(c2)OCO3)CC1 (stereo not drawn)	i	-7*!	i	i	i
CCc1ccc(N/C(SC)=C(/C#N)C(N)=O)cc1	i	i	i	i	i
COC(=O)CSc1nnc(CNS(=O)(=O)c2ccc(Br)cc2)n1C	i	-6*	i	i	i
CS(=O)(=O)N1CCN(c2ccccc2NC(=O)c2ccc(Cl)cc2)CC1	i	i	i	i	i
Cc1nc(N2CCN(C)CC2)c2c3c(sc2n1)CCCC3	i	i	i	i	-5.44*
CC(C)=CCN1CCN(Cc2cccc3nonc23)CC1CCO (stereo not drawn)	i	-5*	i	i	i
CN(C)S(=O)(=O)c1ccc(C(=O)NCc2nnc(SCC(=O)c3ccccc3)o2)cc1	i	i	i	i	i
O=C(Cc1cccs1)Nc1nc(-c2ccc(F)cc2F)cs1	85*	i	i	i	i
SMILES	TRPC4 potent	TRPC4 block	TRPC4 act	TRPC6 activator	TRPC6 inh
COc1ccc2cc3cc(C(=O)NCCN4CCN(Cc5ccccc5)CC4)oc3nc2c1	i	-6*	i	i	i
NCCC(=O)N1c2ccccc2Sc2ccc(Cl)cc21	i	i	i	i	i
COc1ccc(CCN(C)C(=O)c2cc(S(=O)(=O)N3CCCCCC3)ccc2OC)cc1OC	i	i	i	i	i
COc1ccc(C(=O)CCC(C)(C)[N+](=O)[O-])cc1OC	i	i	i	i	i
COc1ccc(C(=O)NNC(=S)NC(=O)/C=C/c2cccs2)cc1	i	i	i	i	i
COCCNC(=O)C(c1cccs1)N(Cc1cccs1)C(=O)Cn1nnc2ccccc21 (stereo not drawn)	i	i	i	i	i
CCn1cc(CNCc2cn(-c3ccccc3C)nc2-c2ccc(OC)c(F)c2)cn1	i	i	129*	i	i
CC(C)NCC(O)COCCOc1ccc(C(C)(C)C)cc1 (stereo not drawn)	i	-5*	i	i	i
Cc1nc2ccccc2c2oc(C(=O)N3CC(C)CC(C)C3)cc12 (stereo not drawn)	i	i	i	i	i
CCN(CC)S(=O)(=O)c1ccc(Cl)c(C(=O)Nc2nnc(C)s2)c1	i	i	i	i	i
Cc1ccc(C(=O)Nc2ccc(N3CCN(S(C)(=O)=O)CC3)cc2)cc1C	i	i	i	i	i
C=CCn1c(SCc2n[nH]c(=S)n2-c2ccccc2)nnc1-c1ccccc1	11*	i	i	i	i
COC(=O)c1c(NC(=O)C2CCCCC2)sc2c1CC(C)(C)NC2(C)C	i	i	i	i	i
CCOC(=O)N1CCN(C(=O)C(C)c2ccc([N+](=O)[O-])cc2)CC1 (stereo not drawn)	i	i	i	i	i
Cc1ccc(C)c(N2C(=O)C3C4C=CC(CC4)C3C2=O)c1 (stereo not drawn)	i	i	i	i	i
Cn1nc([N+](=O)[O-])c(C(C#N)c2ccccn2)c(Cl)c1=O (stereo not drawn)	i	i	i	i	i
CCc1ccc(OCCOCC(O)CNC2CCCC2)cc1 (stereo not drawn)	i	-5*	i	i	i
Cc1cccc(N2C(=O)CC(N3CCN(c4ccccn4)CC3)C2=O)c1 (stereo not drawn)	i	i	i	i	i
CCCn1c(N2CCN(S(=O)(=O)Cc3ccccc3)CC2)nc2ccccc21	22*	i	i	i	i
CCn1c(=O)[nH]c(=O)c2c(N)c(C(=O)c3cc(F)ccc3F)sc21	10*	i	i	i	i
Cc1ncsc1CCOC(=O)C12CC3CC(CC(C3)C1)C2	i	-7*	i	i	i
Cc1occc1C(=O)NNS(=O)(=O)c1ccc([N+](=O)[O-])cc1	i	i	i	i	i
CCCc1ccc2oc(C(=O)NCCN3CCCC(C(N)=O)C3)c(C)c2c1 (stereo not drawn)	13*	i	i	i	i
NC(=O)C(c1ccccc1)c1ccc(C(=O)c2ccccc2)cc1 (stereo not drawn)	i	i	i	i	i
N#CC1=C(N)C2=CCCC[C@H]2[C@H](c2cccc(F)c2)C1(C#N)C#N	34*	i	i	i	i
Cc1cccc(NC(=O)CSc2nnc(CNC(=O)c3ccco3)o2)c1	i	i	i	i	i
CCc1ccc(OCc2ccc(C(=O)NCc3ccccn3)o2)cc1	25*	i	i	i	i
